As usually defined, the IC50 is the concentration that gives 50% inhibition. One may read the logD as lipophilicity at a set pH, counting ionised and neutral species. Read a high logD as higher lipophilicity. One may read the Ki as a measure of affinity in units of concentration, obtained from inhibition or displacement. Usually Cmax stands for the highest concentration seen after dosing. By half-life is commonly meant the time in which the quantity being followed falls by half. The bioavailability is the share of a dose that reaches the circulation, judged against a reference dose that is usually intravenous. Read a low bioavailability as poor availability.

SMILES strings stand for the structures.

Data set [1] deals with Metabotropic glutamate receptor 5 (Homo sapiens, UniProt P41594). The data set can be described thus: In vitro potency against human recombinant mGlu5 receptor was determined by [Ca2+] flux assay using glutamate as agonist. Format: functional. An outline of the steps:
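Ltk cells stably expressing human recombinant mGlu5; automated assay of cytosolic Ca²⁺ changes by fura-2 fluorescence; IC50 from antagonist response. Mean with a spread value and n in parentheses.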

Data set [2] in a line: logD value was determined. Format: physicochemical. The note with it: octanol/water.
Data set [3] addresses Metabotropic glutamate receptor 5 (Rattus norvegicus, UniProt P31424). Put plainly: Displacement by compound of [3H]3-methoxy-5-(pyridin-2-ylethynyl)pyridine from rat cortical membranes. Format: cell membranes, Membrane. The procedure, abridged:
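Native rat mGlu5 binding: rat cortical membranes, displacement of [³H]-3-methoxy-5-(pyridin-2-ylethynyl)pyridine by test compound; Ki derived.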

Data set [4] is described as follows: Plasma clearance of compound upon i.v. administration at 2 mg/kg. Format: ADME, organism-based. The arrangement: dose 2 mg/kg, route intravenous. The note with it: rat, iv, read-out: Clp. An outline of the steps:
(§1)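 Rat pharmacokinetics with two dosing regimens. In one, iv at 2 mg/kg with po at 10 mg/kg. In the other, iv at 1 mg/kg with po at 2 mg/kg. Bioavailability, clearance, half-life and Cmax come from plasma after each route.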

Data set [5] in a line: Maximum plasma concentration of compound after p.o. administration. Format: ADME, organism-based. On the set-up: route oral. The note with it: rat, po. The procedure, abridged:
as §1

Data set [6] in a line: Half-life of compound after i.v. administration. Format: ADME, organism-based. To be noted: rat, in vivo, iv. An outline of the steps: as §1
Data set [7] is described as follows: Plasma clearance of compound upon p.o. administration at 10 mg/kg. Format: ADME, organism-based. The note with it: rat, po, read-out: Clp. On the set-up: dose 10 mg/kg, route oral. The procedure, abridged: as §1
Data set [8] in a line: Bioavailability in rat (dose 2 mg/kg i.v.). To be noted: in vivo, iv. Format: ADME, organism-based. An outline of the steps: as §1
Data set [9] in a line: Bioavailability in rat (dose 10 mg/kg p.o.). The note with it: in vivo, po. Format: ADME, organism-based. The procedure, abridged:
as §1

A short description of data set [10]: Plasma clearance of compound upon i.v. administration at 1 mg/kg. Format: ADME, organism-based. On the set-up: dose 1 mg/kg, route intravenous. The note with it: rat, iv, read-out: Clp. An outline of the steps:
as §1

Data set [11] can be described thus: Plasma clearance of compound upon p.o. administration at 2 mg/kg. Format: ADME, organism-based. On the set-up: dose 2 mg/kg, route oral. The note with it: rat, po, read-out: Clp. An outline of the steps: as §1
The nature of data set [12]: Bioavailability of compound was determined upon i.v. administration at 1 mg/kg in rat. The note with it: in vivo, iv. Format: ADME, organism-based. An outline of the steps:
as §1

Data set [13] in a line: Bioavailability of compound was determined upon p.o. administration at 2 mg/kg in rat. Format: ADME, organism-based. To be noted: in vivo, po. The procedure, abridged: as §1

Metabotropic glutamate receptor 5 (Homo sapiens, UniProt P41594), sequence (P41594 whole entry): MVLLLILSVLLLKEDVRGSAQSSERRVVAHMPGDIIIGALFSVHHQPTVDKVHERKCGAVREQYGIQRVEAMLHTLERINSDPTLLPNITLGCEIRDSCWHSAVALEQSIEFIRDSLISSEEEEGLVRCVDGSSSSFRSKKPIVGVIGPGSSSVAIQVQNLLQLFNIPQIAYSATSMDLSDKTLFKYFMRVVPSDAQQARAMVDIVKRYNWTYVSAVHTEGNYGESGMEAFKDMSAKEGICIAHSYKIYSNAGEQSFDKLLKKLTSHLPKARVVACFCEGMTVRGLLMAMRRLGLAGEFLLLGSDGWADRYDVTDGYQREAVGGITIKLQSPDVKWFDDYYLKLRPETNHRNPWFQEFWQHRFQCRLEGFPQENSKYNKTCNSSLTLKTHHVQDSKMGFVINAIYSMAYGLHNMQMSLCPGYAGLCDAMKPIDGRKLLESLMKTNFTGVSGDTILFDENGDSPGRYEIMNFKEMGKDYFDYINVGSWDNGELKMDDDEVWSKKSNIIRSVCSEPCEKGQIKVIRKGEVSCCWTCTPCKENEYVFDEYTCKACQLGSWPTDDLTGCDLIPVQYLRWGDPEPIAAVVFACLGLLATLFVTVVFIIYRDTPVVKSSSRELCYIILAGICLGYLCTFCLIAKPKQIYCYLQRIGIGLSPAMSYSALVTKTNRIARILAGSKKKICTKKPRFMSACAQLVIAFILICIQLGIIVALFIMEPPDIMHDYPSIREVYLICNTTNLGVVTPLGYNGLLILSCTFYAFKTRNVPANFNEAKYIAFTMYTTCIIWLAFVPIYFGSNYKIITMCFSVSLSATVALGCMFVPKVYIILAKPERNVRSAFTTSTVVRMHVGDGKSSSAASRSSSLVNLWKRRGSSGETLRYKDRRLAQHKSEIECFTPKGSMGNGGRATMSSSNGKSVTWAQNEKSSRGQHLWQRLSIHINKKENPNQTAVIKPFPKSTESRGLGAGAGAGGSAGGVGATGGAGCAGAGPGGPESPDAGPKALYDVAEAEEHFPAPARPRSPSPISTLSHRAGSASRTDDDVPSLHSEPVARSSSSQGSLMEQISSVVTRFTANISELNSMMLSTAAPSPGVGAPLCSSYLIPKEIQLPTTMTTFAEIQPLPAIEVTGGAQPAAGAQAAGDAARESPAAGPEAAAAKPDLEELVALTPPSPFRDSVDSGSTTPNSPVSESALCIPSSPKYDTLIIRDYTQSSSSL
Metabotropic glutamate receptor 5 (Rattus norvegicus, UniProt P31424), sequence (P31424 whole entry): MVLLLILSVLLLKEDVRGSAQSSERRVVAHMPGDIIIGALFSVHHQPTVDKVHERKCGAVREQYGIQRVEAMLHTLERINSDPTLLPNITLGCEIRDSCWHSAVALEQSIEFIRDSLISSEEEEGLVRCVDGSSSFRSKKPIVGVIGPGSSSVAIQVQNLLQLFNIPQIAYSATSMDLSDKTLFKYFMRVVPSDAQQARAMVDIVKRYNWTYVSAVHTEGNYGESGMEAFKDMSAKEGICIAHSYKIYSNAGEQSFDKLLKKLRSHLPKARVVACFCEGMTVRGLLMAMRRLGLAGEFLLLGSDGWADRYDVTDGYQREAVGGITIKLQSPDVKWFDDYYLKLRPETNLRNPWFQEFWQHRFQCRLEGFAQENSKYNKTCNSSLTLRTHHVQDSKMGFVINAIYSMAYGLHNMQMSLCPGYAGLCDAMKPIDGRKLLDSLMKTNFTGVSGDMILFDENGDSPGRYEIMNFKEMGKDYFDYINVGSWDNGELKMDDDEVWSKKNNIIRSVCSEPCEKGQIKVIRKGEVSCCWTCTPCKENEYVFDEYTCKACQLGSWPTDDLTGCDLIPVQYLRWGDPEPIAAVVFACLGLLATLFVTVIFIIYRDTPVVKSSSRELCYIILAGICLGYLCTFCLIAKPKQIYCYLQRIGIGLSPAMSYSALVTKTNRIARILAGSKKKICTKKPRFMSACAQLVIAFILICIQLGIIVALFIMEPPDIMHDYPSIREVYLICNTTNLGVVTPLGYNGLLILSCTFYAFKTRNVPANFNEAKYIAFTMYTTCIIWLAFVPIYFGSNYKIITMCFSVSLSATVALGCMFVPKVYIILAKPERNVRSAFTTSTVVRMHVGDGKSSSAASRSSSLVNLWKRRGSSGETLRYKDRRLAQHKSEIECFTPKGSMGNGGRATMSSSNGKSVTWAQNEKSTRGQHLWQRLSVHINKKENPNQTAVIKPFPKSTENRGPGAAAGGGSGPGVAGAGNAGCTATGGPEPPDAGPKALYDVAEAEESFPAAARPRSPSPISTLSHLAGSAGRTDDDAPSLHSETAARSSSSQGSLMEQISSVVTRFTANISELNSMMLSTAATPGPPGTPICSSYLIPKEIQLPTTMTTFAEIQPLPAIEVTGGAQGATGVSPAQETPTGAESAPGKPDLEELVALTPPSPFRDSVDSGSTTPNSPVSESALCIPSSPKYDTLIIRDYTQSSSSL

As to `Cc1ccc(C#Cc2csc(C)n2)cc1`, the IC50 in data set [1] amounted to 0.845 µM. In [2], this molecule came in with a logD of 3.9. In [3], this molecule showed an inhibition constant (Ki) of 0.638 µM.

On to `Cc1nc(C#Cc2cncc(-c3ccccn3)c2)cs1`, for which the concentration for half-maximal inhibition (IC50) in [1] amounted to 0.022 µM. In data set [2], this molecule came in with a log distribution coefficient (logD) of 2.8. Moreover, in data set [3], the Ki is 0.028 µM.

As for `Cc1nc(C#Cc2ccc(-c3ccccn3)nc2)cs1`, the IC50 in data set [1] turned out to be 0.004 µM. This molecule yielded a logD in data set [2] of 3.7. The molecule further had a Ki in data set [3] of 0.016 µM.

In the case of `Cc1nc(C#Cc2cncc(-c3ccccc3)c2)cs1`, the IC50 in data set [1] was 0.002 µM. In data set [2], this molecule registered a pH-dependent lipophilicity (logD) of 4.1. For the same molecule, in data set [3], the affinity corresponds to a Ki of 0.04 µM.

`Cc1nc(C#Cc2ccncc2)cs1`: in data set [1], the IC50 was determined as 0.127 µM. Also, the affinity in [3] corresponds to a Ki of 0.218 µM.

`Cc1nc(C#Cc2ccccc2-c2ccccc2)cs1`: the IC50 in [1] is 0.423 µM. The Ki in data set [3] stood at 0.145 µM.

Turning to `Cc1nc(C#Cc2ccc(-c3ccccc3)cc2)cs1`, the IC50 in data set [1] turned out to be 0.022 µM. Also, in data set [2], the log distribution coefficient (logD) was 5. In data set [3], this molecule had a Ki of 0.043 µM.

As to `Cc1nc(C#Cc2ccccc2)cs1`, in [1], the IC50 came out at 0.004 µM. In addition, in data set [3], affinity was put at a Ki of 0.009 µM.

With `Cc1nc(C#Cc2cccnc2)cs1`, in data set [4], the clearance stood at 28 mL/min/kg. Also, the Cmax in [5] was 2000 nM. The half-life in data set [6] is 8.3 h. In [7], the CL/F is 28 mL/min/kg. Further, the bioavailability in [8] and in [9] was 16% each time.

`Cc1cccc(C#Cc2csc(C)n2)c1` displayed a pH-dependent lipophilicity (logD) in [2] of 3.9.

In the case of `Cc1nc(C#Cc2ccc(-c3ccccc3)nc2)cs1`, the logD in data set [2] is 3.9.

Turning to `Cc1nc(C#Cc2cncc(-c3cccnc3)c2)cs1`, the IC50 in data set [1] was 0.003 µM. Besides, in data set [5], the peak concentration (Cmax) was determined as 800 nM. Moreover, in data set [6], the half-life was 1.6 h. In data set [10], the clearance turned out to be 29 mL/min/kg. Besides, in data set [11], the CL/F is 29 mL/min/kg. Further, the bioavailability in [12] and in [13] was 26% throughout. Moreover, the logD in data set [2] was found to be 2.4. The same molecule came in with a Ki in [3] of 0.001 µM.

For `Cc1nc(C#Cc2ccc(-c3ccncc3)nc2)cs1`, in [1], the IC50 was 0.029 µM. In data set [2], the log distribution coefficient (logD) is 2.9. Also, in data set [3], the inhibitory constant (Ki) was found to be 0.021 µM.

In turn, `Cc1nc(C#Cc2cccc(-c3ccccc3)c2)cs1` displayed a logD in data set [2] of 4.1.

For the molecule `Cc1nc(C#Cc2ccccn2)cs1`, the Ki in [3] was 0.054 µM.

Regarding `Cc1nc(C#Cc2cncc(-c3ccncc3)c2)cs1`, the concentration for half-maximal inhibition (IC50) in [1] amounted to 0.018 µM. In data set [2], this molecule displayed a pH-dependent lipophilicity (logD) of 2.6. In [3], this molecule gave a Ki of 0.015 µM.

`Cc1nc(C#Cc2ccc(-c3cccnc3)nc2)cs1`: the clearance in data set [4] was determined as 15 mL/min/kg. Further, the Cmax in data set [5] was determined as 6500 nM. Further, the half-life in [6] is 0.8 h. Also, the CL/F in data set [7] was 15 mL/min/kg. For the same molecule, the bioavailability in data set [8] and in [9] was 100% in each case. This molecule also returned a logD in [2] of 3.1.

`Cc1nc(C#Cc2ccccc2C)cs1`: in data set [1], the IC50 is 0.015 µM. In data set [2], this molecule registered a logD of 3.8. Besides, the inhibitory constant (Ki) in [3] stood at 0.051 µM.
